Experimental data pooled from the literature.
Lines come from different studies, so protocols differ.
CTSL: Procathepsin L (CTSL, Homo sapiens, UniProt P07711)
XDH: Xanthine dehydrogenase/oxidase (XDH, Bos taurus, UniProt P80457)

| Structure (SMILES) | target | effect on | mode | method | concentration | inhibition |
| --- | --- | --- | --- | --- | --- | --- |
| CC[C@H](NC(=O)OCc1ccccc1)C(=O)N[C@H](C(=O)N[C@@H](Cc1ccccc1)C(=O)N(C)N(C#N)CCC(N)=O)C(C)(C)C | CTSL | enzyme activity | inhibitor |  | 50 µM | 99% |
| C[C@H](C(=O)N[C@H]1COc2ccccc2[C@@H]1S(C)(=O)=O)c1ccc(F)cc1 | XDH | enzyme activity | inhibitor |  | 10 µM | 10% |
| O=C(Oc1cncc(Cl)c1)c1cc2c(Cl)cc(Cl)cc2[nH]1 | CTSL | enzyme activity | inhibitor |  | 10 µM | 14% |
| Cn1cc(-c2cccc(N3CCc4c(sc5c4CC(C)(C)C5)C3=O)c2CO)cc(Nc2ccncn2)c1=O | 5'-AMP-activated protein kinase catalytic subunit alpha-1 (PRKAA1, Homo sapiens, UniProt Q13131) | enzyme activity | inhibitor |  | 1 µM | 1% |
| CN(C(=O)[C@H](Cc1ccccc1)NC(=O)[C@@H](NC(=O)OCc1ccccc1)C(C)(C)C)N(C#N)CCC(N)=O | CTSL | enzyme activity | inhibitor |  | 50 µM | 99% |
| COc1cc(Nc2ncc(F)c(Nc3ccc4c(n3)NC(=O)C(C)(C)O4)n2)cc(OC)c1OC | Mitogen-activated protein kinase kinase kinase kinase 5 (MAP4K5, Homo sapiens, UniProt Q9Y4K4) | binding |  | competition with immobilised ligand | 10 µM | 16% |
| NC(=O)Cc1ccccc1 | XDH | enzyme activity | inhibitor | absorbance | 100 µg/mL | 7.3% |
| C#Cc1n[nH]c2c(-c3cn([C@@H](C)c4ccccn4)c(=O)[nH]c3=O)cc(F)cc12 | Phosphatidylinositol 4-kinase beta (PI4KB, Homo sapiens, UniProt Q9UBF8) | enzyme activity | inhibitor |  | 0.1 µM | 9.3% |
| CC(C)C[C@H](NC(=O)[C@H]1O[C@@H]1C(=O)O)C(=O)NCCCCN=C(N)N | CTSL | enzyme activity | inhibitor |  | 5 nM | 39% |
| Cn1cc(-c2cc(F)cc(N3CCn4c(cc5c4CCCC5)C3=O)c2CO)cc(Nc2ccc(N3CCN(C4COC4)CC3)cn2)c1=O | Sphingosine kinase 2 (SPHK2, Homo sapiens, UniProt Q9NRA0) | enzyme activity | inhibitor |  | 0.1 µM | -10% |
| C#Cc1n[nH]c2c(-c3cn([C@@H](C)c4ccccc4)c(=O)[nH]c3=O)cc(F)cc12 | Protein kinase C theta type (PRKCQ, Homo sapiens, UniProt Q04759) | enzyme activity | inhibitor |  | 0.1 µM | 10.2% |
| CCOC(=O)c1ccc(OC(=O)CCCCCNC(=N)N)cc1 | CTSL | enzyme activity | inhibitor |  | 10 µM | 0% |
